Results taken from ChEMBL document CHEMBL1121539, “Antitumor structure-activity relations. Nitrosoureas vs. L-1210 leukemia” (J Med Chem, 1980).

Tests used:
[1] = system: L1210; assay: Toxicity against L-1210 leukemia cells in mice after intraperitoneal administration, activity is expressed as LD10; parameters: LD10: unit not given here; details: mouse, in vivo, ip
[2] = Partition coefficient (logP); assay type: physicochemical; details: octanol/water
Summary of the method: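 Shake partitioning between octanol and distilled water gave log P. For carboxylate substituents, log P was taken in 0.1 N NaOH, with Na+ as counterion.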

[3] = system: L1210; assay: Tested for 3 log kill of leukemia cells; assay type: functional, Mus musculus
Summary of the method: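 L-1210 leukemia cells (10^4) were inoculated intracerebrally into BDF2 mice, and drug was given intraperitoneally. The end point was the dose giving 3 log kill, expressed as log 1/C. The value comes from one or more individual experiments.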

Structure (SMILES) | log(1/LD10) [1] | logP ([2]; read-out: logP) | log(1/C) [3] | LD10 [1] | logP [2]
O=NN(CCCl)C(=O)NC1CCS(=O)(=O)CC1 | 1.22 | 0.19 | 1.93 |  | 
O=NN(CCCl)C(=O)NC1CCC(=O)NC1=O (stereo not drawn) | 1.16 |  | 1.8 |  | 
CCCCCC(C)NC(=O)N(CCCl)N=O (stereo not drawn) | 0.642 | 3.55 | 0.853 |  | 
O=NN(CCCl)C(=O)NCCF | 0.49 | 0.95 | 0.673 |  | 
O=NN(CCCl)C(=O)NC1CCC(CC2CCC(NC(=O)N(CCCl)N=O)CC2)CC1 (stereo not drawn) | 0.283 | 6.07 | 1.36 |  | 
O=NN(CCCl)C(=O)NC1CCCCCCCCCCC1 | -0.573 | 5.8 | 0.599 |  | 
O=NN(CCCl)C(=O)NC1C2CC3CC(C2)CC1C3 (stereo not drawn) | 0.512 | 3.62 | 0.854 |  | 
O=NN(CCCl)C(=O)NC1CCSc2ccccc21 (stereo not drawn) | 0.585 | 2.91 | 1.4 |  | 
O=NN(CCF)C(=O)NC1CCSCC1 | 0.827 | 1.43 | 1.69 |  | 
O=NN(CCF)C(=O)NC1CSCSC1 | 0.802 | 1.54 | 1.78 |  | 
CC(=O)OCC1CCC(NC(=O)N(CCCl)N=O)CC1 (stereo not drawn) | 1.02 | 2.35 | 1.66 |  | 
O=NN(CCF)C(=O)NCCF | 1.37 | 0.38 | 1.6 |  | 
O=NN(CCCl)C(=O)NC1C(O)CCCC1O (stereo not drawn) | 1.17 | 0.16 |  |  | 
O=NN(CCCl)C(=O)NC1CCC(NC(=O)N(CCCl)N=O)CC1 (stereo not drawn) | 0.66 | 3.57 |  |  | 
COC1OC(COC(C)=O)C(OC(C)=O)C(NC(=O)N(CCCl)N=O)C1OC(C)=O (stereo not drawn) | 1.06 | 0.67 |  |  | 
CC(=O)OC1CCC(NC(=O)N(CCCl)N=O)CC1 (stereo not drawn) | 0.813 | 1.66 | 1.55 |  | 
Cc1cc(C)c(NC(=O)N(CCCl)N=O)c(C)c1 | 0.675 | 3.11 | 1.58 |  | 
O=COCC1CCC(NC(=O)N(CCCl)N=O)CC1 (stereo not drawn) | 1.12 | 1.85 | 1.62 |  | 
CCOC(=O)C1(NC(=O)N(CCCl)N=O)CCCCC1 | -0.214 | 3.45 | 0.582 |  | 
O=NN(CCCl)C(=O)NC12CC3CC(CC(C3)C1)C2 | 0.664 | 3.62 | 1.16 |  | 
O=NN(CCF)C(=O)NC1CC2CCC1C2 (stereo not drawn) | 0.547 | 2.4 | 1.25 |  | 
CCOC(=O)C1(NC(=O)N(CCCl)N=O)CCCC1 | 0.072 | 2.88 | 0.562 |  | 
CC(=O)OCC1OCC(NC(=O)N(CCCl)N=O)C(OC(C)=O)C1OC(C)=O (stereo not drawn) |  | 1.87 | 1.79 |  | 
CC(C)(C)C1CCC(NC(=O)N(CCCl)N=O)CC1 (stereo not drawn) | -0.212 | 4.66 | 0.684 |  | 
CCOC(=O)C1CCCC(NC(=O)N(CCCl)N=O)C1 (stereo not drawn) | 0.786 | 2.2 | 1.41 |  | 
CCOC(=O)C1CCC(NC(=O)N(CCCl)N=O)CC1 (stereo not drawn) | 0.967 | 2.2 | 1.51 |  | 

Structure (SMILES) | log(1/LD10) [1] | logP ([2]; read-out: logP) | log(1/C) [3] | LD10 [1] | logP [2]
O=NN(CCCl)C(=O)NC1(C(=O)O)CCCC1 | 0.308 | 1.82 | 0.605 |  | 
CC(C)(NC(=O)N(CCCl)N=O)C(=O)O | -0.049 | 0.91 | 0.591 |  | 
CC1CCC(NC(=O)N(CCF)N=O)CC1 (stereo not drawn) | 0.72 | 2.72 | 1.16 |  | 
CC1(C)CCC(NC(=O)N(CCF)N=O)CC1 | 0.674 | 3.13 | 1.09 |  | 
O=NN(CCF)C(=O)NC1CCCCC1 | 0.806 | 2.25 | 1.34 |  | 
O=NN(CCF)C(=O)NC1CCCCCCCCCCC1 | 0.496 | 5.22 |  |  | 
O=NN(CCCl)C(=O)N[C@H]1CC[C@@H](C(=O)O)CC1 | 1.03 | 1.68 | 1.63 |  | 
C[C@H]1CC[C@H](NC(=O)N(CCCl)N=O)CC1 | 0.771 |  | 1.55 |  | 
O=NN(CCCl)C(=O)N[C@H]1CC[C@@H](O)CC1 | 0.735 |  | 1.36 |  | 
O=NN(CCCl)C(=O)N[C@H]1CC[C@H](C(=O)O)CC1 | 1.01 | 1.53 | 1.47 |  | 
O=NN(CCCl)C(=O)N[C@H]1CC[C@@H](CC(=O)O)CC1 | 0.701 | 2.22 | 1.35 |  | 
O=NN(CCCl)C(=O)N[C@H]1CC[C@H](CC(=O)O)CC1 | 0.863 | 2.16 | 1.65 |  | 
O=NN(CCCl)C(=O)N[C@H]1CCCC[C@@H]1Cl | 0.672 |  | 1.34 |  | 
O=NN(CCCl)C(=O)N[C@@H]1CCCC[C@H]1O | 1.1 | 1.34 | 1.82 |  | 
CO[C@H]1CC[C@@H](NC(=O)N(CCCl)N=O)CC1 | 0.819 | 2.09 | 1.38 |  | 
C[C@H]1S(=O)(=O)C[C@H](NC(=O)N(CCCl)N=O)CS1(=O)=O | 0.801 | -0.53 | 1.89 |  | 
C[C@H]1CCC[C@@H](NC(=O)N(CCCl)N=O)C1 | 0.315 | 3.37 | 1.09 |  | 
O=NN(CCCl)C(=O)N[C@@H]1CCCC[C@@H]1Cl | 0.446 | 2.73 | 0.951 |  | 
CO[C@H]1CC[C@H](NC(=O)N(CCCl)N=O)CC1 | 0.841 | 2.09 | 1.44 |  | 
COC(=O)[C@H]1CC[C@H](NC(=O)N(CCCl)N=O)CC1 | 1.05 | 1.89 |  |  | 
C[C@H]1CCC[C@H](NC(=O)N(CCCl)N=O)C1 |  |  | 1.09 | 0.352 | 3.3
O=NN(CCF)C(=O)N[C@H]1CC[C@H](C(=O)O)CC1 |  |  | 1.21 |  | 1.1
C[C@H]1S(=O)(=O)C[C@@H](NC(=O)N(CCCl)N=O)CS1(=O)=O | 1.04 | -0.53 | 1.89 |  | 
C[C@H]1CC[C@@H](NC(=O)N(CCCl)N=O)CC1 | 0.435 | 3.3 |  |  | 
O=NN(CCCl)C(=O)N[C@@H]1CCCC[C@@H]1O | 0.698 | 1.75 | 1.32 |  | 
O=NN(CCCl)C(=O)N[C@@H]1CCC[C@H](O)C1 | 0.698 | 1.11 | 1.28 |  | 

Structure (SMILES) | log(1/LD10) [1] | logP ([2]; read-out: logP) | log(1/C) [3] | LD10 [1] | logP [2]
CC(=O)O[C@@H]1[C@@H](OC(C)=O)[C@H](OC(C)=O)CO[C@H]1NC(=O)N(CCCl)N=O | 1.25 | 0.82 | 1.91 |  | 
CC1SCC(NC(=O)N(CCCl)N=O)CS1 (stereo not drawn) | 1 | 2.49 | 1.61 |  | 
CC1(NC(=O)N(CCCl)N=O)CCCC1 | -0.03 | 2.7 | 0.576 |  | 
O=NN(CCF)C(=O)NC1C2CC3CC(C2)CC1C3 (stereo not drawn) | 0.592 | 3.04 | 0.797 |  | 
O=NN(CCCl)C(=O)NC1CCCCC1NC(=O)N(CCCl)N=O (stereo not drawn) | 0.423 | 3.57 | 1.5 |  | 
O=NN(CCCl)C(=O)NC1CC2CCC1C2 (stereo not drawn) | 0.591 | 2.98 | 1.21 |  | 
O=NN(CCCl)C(=O)NC1CCCC1 | 0.215 | 2.19 | 0.74 |  | 
CN(C)C(=O)c1ccc(NC(=O)N(CCCl)N=O)cc1 |  | 1.07 | 1.87 | 1.27 | 
O=NN(CCF)C(=O)NC1CCSc2ccccc21 (stereo not drawn) | 0.896 | 2.33 | 1.31 |  | 
O=NN(CCCl)C(=O)NC1CCCC(C(=O)O)C1 (stereo not drawn) | 0.912 | 1.86 | 1.47 |  | 
CC1CC(O)C(NC(=O)N(CCCl)N=O)C(O)C1 (stereo not drawn) | 1.12 | 0.69 |  |  | 
CC(C)(C)C1CCCC(NC(=O)N(CCCl)N=O)C1 (stereo not drawn) | 0.239 | 4.6 | 0.763 |  | 
O=NN(CCF)C(=O)NC1CS(=O)(=O)CS(=O)(=O)C1 | 0.626 | -1.48 | 1.69 |  | 
O=NN(CCCl)C(=O)NC(Cc1ccccc1)C(=O)O (stereo not drawn) | 0.563 | 2.59 | 1.1 |  | 
O=NN(CCCl)C(=O)NC1CCSCC1 | 1.25 | 2.07 | 2.1 |  | 
CC(=O)OCC1CCC(NC(=O)N(CCF)N=O)CC1 (stereo not drawn) | 0.705 | 1.77 | 0.984 |  | 
CCC1CCC(NC(=O)N(CCCl)N=O)CC1 (stereo not drawn) | 0.445 | 3.84 | 1.27 |  | 
O=NN(CCCl)C(=O)NC1CCC(Br)CC1 (stereo not drawn) | 0.571 | 2.67 | 1.24 |  | 
CC1CC(NC(=O)N(CCCl)N=O)CC(C)(C)C1 (stereo not drawn) | -0.434 | 4.06 | 0.294 |  | 
O=NN(CCCl)C(=O)NC1CCCC(NC(=O)N(CCCl)N=O)C1 (stereo not drawn) | 0.146 | 2.74 | 1.41 |  | 
O=NN(CCCl)C(=O)NC1CCC(Cl)CC1 (stereo not drawn) | 0.738 | 2.66 | 1.25 |  | 
CC(=O)OCC1OC(NC(=O)N(CCCl)N=O)C(OC(C)=O)C(OC(C)=O)C1OC(C)=O (stereo not drawn) | 1.41 | 1.04 |  |  | 
CC(=O)OC1CCC(NC(=O)N(CCF)N=O)CC1 (stereo not drawn) | 0.884 | 1.33 | 1.4 |  | 
COCC1OC(O)C(NC(=O)N(CCCl)N=O)C(OC)C1OC (stereo not drawn) | 0.682 | 0.8 | 1.48 |  | 
O=NN(CCCl)C(=O)NCCCl [CARMUSTINE] | 0.718 |  | 1.59 |  | 
O=NN(CCCl)C(=O)NC1CCCCC1 [LOMUSTINE] | 0.613 |  | 1.25 |  | 
